Reference: ChEMBL document CHEMBL1250426, “Structure-activity relationship of brominated 3-alkyl-5-methylene-2(5H)-furanones and alkylmaleic anhydrides as inhibitors of Salmonella biofilm formation and quorum sensing regulated bioluminescence in Vibrio harveyi” (Bioorg Med Chem, 2010)
Activity calls are given as the source filed them. The rule behind the calls is not given here.

How the values were obtained:
Vibrio harveyi [1] = experiment: Antimicrobial activity against wild type Vibrio harveyi BB120; format: functional
In short: (§1)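 Overnight AB-medium culture, OD600 adjusted to 0.4, diluted 1:100 into Luria-Marine broth and added to twofold compound dilutions in LM broth, 200 µl per well. Incubated 5 h at 30 °C with aeration under breathable seal; growth read as OD600. GIC50 = concentration reducing OD600 by 50%, from gradients in 2–3 independent experiments, 2–3 repeats each; highest concentration tested 1000 µM.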

Salmonella typhimurium [2] = experiment: Antimicrobial activity against Salmonella Typhimurium ATCC 14028 assessed as inhibition of biofilm formation after 48 hrs using crystal violet staining by microtiter plate assay; format: functional, organism-based, Salmonella enterica subsp. enterica serovar Typhimurium; conditions: Salmonella enterica, ATCC 14028, 48 h
In short: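 Peg-lid biofilm assay: overnight LB culture diluted 1:100 into TSB 1/20, ca. 1×10⁶ cells added to twofold compound dilutions, 200 µl total per well. Static incubation 48 h at 16 °C; lid moved to fresh medium with compound after 24 h. IC50 from concentration gradients, 2–3 independent experiments, 2–3 repeats each.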

[3] = Inhibition of quorum sensing regulated bioluminescence in wild type Vibrio harveyi BB120 after 5 hrs by luminescence assay
In short: (§2)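 Twofold compound dilutions in LM broth; OD600-adjusted (0.4) AB-grown overnight culture diluted 1:100 in Luria-Marine broth, 200 µl per well. Incubated 5 h at 30 °C with aeration; luminescence imaged by CCD camera. IC50 = concentration inhibiting luminescence by 50%, fitted from gradients in 2–3 independent experiments (2–3 repeats each); top concentration 1000 µM.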

Salmonella typhimurium [4] = experiment: Antimicrobial activity against Salmonella Typhimurium ATCC 14028 assessed as effect on planktonic growth at 10 uM after 36 hrs by microtiter plate assay; format: functional, organism-based; conditions: Salmonella enterica subsp. enterica serovar Typhimurium
In short: (§3)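 Overnight LB culture diluted 1:200 in TSB 1/20; 300 µl per well; compound serial dilutions made in EtOH, 3 µl added per well in triplicate; solvent-only controls in three- or fourfold. Incubated at 16 °C for at least 36 h with continuous shaking in Bioscreen reader; OD600 read every 15 min; growth curves compared with untreated controls.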

Salmonella typhimurium [5] = experiment: Antimicrobial activity against Salmonella Typhimurium ATCC 14028 assessed as effect on planktonic growth at 250 uM after 36 hrs by microtiter plate assay; format: functional, organism-based; conditions: Salmonella enterica subsp. enterica serovar Typhimurium; in short: as §3
Salmonella typhimurium [6] = experiment: Antimicrobial activity against Salmonella Typhimurium ATCC 14028 assessed as effect on planktonic growth at 1 uM after 36 hrs by microtiter plate assay; format: functional, organism-based; conditions: Salmonella enterica subsp. enterica serovar Typhimurium; in short: as §3
Salmonella typhimurium [7] = experiment: Antimicrobial activity against Salmonella Typhimurium ATCC 14028 assessed as effect on planktonic growth at 100 uM after 36 hrs by microtiter plate assay; format: functional, organism-based; conditions: Salmonella enterica subsp. enterica serovar Typhimurium; in short: as §3
Vibrio harveyi [8] = experiment: Inhibition of quorum sensing regulated bioluminescence in Vibrio harveyi BNL258 harboring hfq::Tn5lacZ mutant quorum sensing after 5 hrs by luminescence assay
In short: (§4)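 Twofold serial dilutions in Luria-Marine broth; overnight culture (grown in AB medium) adjusted to OD600 0.4, diluted 1:100 and added 1:1 to wells (200 µl total). Incubated 5 h at 30 °C with aeration under breathable seal. Luminescence read by CCD camera, OD600 also measured. Luminescence expressed as percentage of untreated control of the same strain.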

FM3A = experiment: Cytotoxicity against mouse FM3A cells assessed as inhibition of cell proliferation after 2 days by coulter counter assay; format: cell-based; conditions: 48 h
In short: (§5)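 Cells suspended at 300,000–500,000 cells/mL; 100 µL added to equal volume of compound dilution in 96-well plates. Incubated at 37 °C for 2 days (L1210, FM3A), 3 days (CEM) or 4 days (HeLa, OST). Cell number counted by Coulter counter; IC50 = concentration inhibiting proliferation by 50%.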

HeLa = experiment: Cytotoxicity against human HeLa cells assessed as inhibition of cell proliferation after 4 days by coulter counter assay; format: cell-based; conditions: 96 h; in short: as §5
OST = experiment: Cytotoxicity against human thymidine kinase deficient OST cells assessed as inhibition of cell proliferation after 4 days by coulter counter assay; format: cell-based; conditions: 96 h; in short: as §5
L1210 = experiment: Cytotoxicity against mouse L1210 cells assessed as inhibition of cell proliferation after 2 days by coulter counter assay; format: cell-based; conditions: L1210, 48 h; in short: as §5
CCRF-CEM = experiment: Cytotoxicity against human CEM cells assessed as inhibition of cell proliferation after 3 days by coulter counter assay; format: cell-based; conditions: 72 h; in short: as §5
Vibrio harveyi [9] = experiment: Inhibition of quorum sensing regulated bioluminescence in Vibrio harveyi JAF553 luxU H58A linked to Kan mutant quorum sensing after 5 hrs by luminescence assay; in short: as §4
Vibrio harveyi [10] = experiment: Inhibition of quorum sensing regulated bioluminescence in Vibrio harveyi JAF483 luxO D47A linked to Kan mutant quorum sensing after 5 hrs by luminescence assay; in short: as §4
[11] = Inhibition of quorum sensing regulated bioluminescence in wild type Vibrio harveyi BB120 at 1000 uM after 5 hrs by luminescence assay; in short: as §2
Vibrio harveyi [12] = experiment: Antimicrobial activity against wild type Vibrio harveyi BB120 at 1000 uM; format: functional, organism-based; in short: as §1

Row | SMILES | GI50 (Vibrio harveyi [1]) [µM] | IC50 (Salmonella typhimurium [2]) [µM] | IC50 [3] [µM] | Activity (Salmonella typhimurium [4]) | Activity (Salmonella typhimurium [5]) | Activity (Salmonella typhimurium [6]) | Activity (Salmonella typhimurium [7]) | further results
1 | CCCCCCC1=CC(=C(Br)Br)OC1=O | 197 | 160 | 84 |  |  |  |  | 
2 | CCCC(OC(C)=O)C1=C(Br)/C(=C/Br)OC1=O (stereo unspecified) | 147 | 132 | 50.1 | inactive | inactive | inactive | inactive | 
3 | CC(=O)OC(C)C1=CC(=C(Br)Br)OC1=O (stereo unspecified) |  | 162 |  | inactive | inactive | inactive | inactive | 
4 | CCCC(Br)C1=CC(=C(Br)Br)OC1=O (stereo unspecified) | 1.07 | 1.31 | 0.2 | inactive | Active | inactive | Active | 
5 | O=C1C=C(Br)/C(=C/Br)O1 | 3.16 |  | 2.71 |  |  |  |  | 
6 | CC(=O)OC(C)C1=C(Br)C(=C(Br)Br)OC1=O (stereo unspecified) | 25.4 | 7.29 | 6.31 | inactive | Active | inactive | inactive | 
7 | CCCC(Br)C1=C(Br)/C(=C/Br)OC1=O (stereo unspecified) | 4.04 | 5.71 | 1.18 | inactive | Active | inactive | Active | 
8 | CC(Br)C1=C(Br)C(=C(Br)Br)OC1=O (stereo unspecified) | 9.74 | 4.09 | 2.76 | inactive | inactive | inactive | inactive | 
9 | CC(Br)C1=CC(=C(Br)Br)OC1=O (stereo unspecified) | 3.07 | 1.17 | 0.774 | Active | Active | inactive | Active | 
10 | CCCCCC(Br)C1=C(Br)/C(=C/Br)OC1=O (stereo unspecified) | 7.27 | 3.23 | 5.21 | inactive | inactive | inactive | inactive | 
11 | CCCCCCC1=C(Br)/C(=C/Br)OC1=O | 34 | 10.7 | 11.9 | inactive | Active |  | inactive | 
12 | C=C1OC(=O)C(CCCCCC)=C1Br | 36.3 | 19.4 | 1.36 | inactive | Active |  | Active | Activity (Vibrio harveyi [8]): Active; IC50 (FM3A): 16 µM; IC50 (HeLa): 48 µM; IC50 (OST): 2 µM; IC50 (L1210): 8.5 µM; IC50 (CCRF-CEM): 7.5 µM; Activity (Vibrio harveyi [9]): Active; Activity (Vibrio harveyi [10]): Active
13 | CCCCCCCCCCC1=C(Br)/C(=C/Br)OC1=O | > 300 |  | 26.6 |  |  |  |  | 
14 | CCCCC1=C(Br)C(=C(Br)Br)OC1=O | 20.5 |  | 14.4 |  |  |  |  | 
15 | CCC1=C(Br)/C(=C/Br)OC1=O | 10.8 | 17.9 | 9.27 | inactive | Active |  | inactive | IC50 (FM3A): > 500 µM; IC50 (HeLa): 39 µM; IC50 (OST): 6.3 µM; IC50 (L1210): 284 µM; IC50 (CCRF-CEM): 208 µM
16 | CCCCCCC1=CC(=O)OC1=O | 640 | > 1000 | 97.8 |  |  |  |  | 
17 | CCCCC1=C(Br)/C(=C/Br)OC1=O | 65.3 | 23.1 | 1.36 | inactive | Active |  | inactive | 
18 | CCCCCCCCCCCCC1=C(Br)/C(=C/Br)OC1=O |  |  |  |  |  |  |  | IC50 [11]: Not Active; GI50 (Vibrio harveyi [12]): inactive
19 | CCCCCCC1=C/C(=C/Br)OC1=O |  | > 1000 |  |  |  |  |  | 
20 | O=C1C=CC(=C(Br)Br)O1 | 25.5 |  | 2.88 |  |  |  |  | 
21 | CCC1=C(Br)C(=C(Br)Br)OC1=O | 2.26 | 57.5 | 1.15 | inactive |  |  | inactive | 
22 | CCC1=CC(=C(Br)Br)OC1=O | 325 | 200 | 105 | inactive | inactive |  | inactive | 
23 | O=C1C=C/C(=C/Br)O1 | 15.7 |  | 4.07 |  |  |  |  | 
24 | CCCCCCC1=C(Br)C(=O)OC1=O [BROMOHEXYLMALEIC ANHYDRIDE] | 208 | 65.9 | 10.6 |  | inactive |  | inactive | Activity (Vibrio harveyi [8]): Active; IC50 (FM3A): 243 µM; IC50 (HeLa): 156 µM; IC50 (OST): 43 µM; IC50 (L1210): 208 µM; IC50 (CCRF-CEM): 90 µM; Activity (Vibrio harveyi [9]): Active; Activity (Vibrio harveyi [10]): Active
25 | CCCCCCCCC1=C(Br)/C(=C/Br)OC1=O | 267 |  | 3.41 |  |  |  |  | 
26 | CC(Br)C1=C(Br)/C(=C/Br)OC1=O (stereo unspecified) | 16.1 | 4.5 | 6.34 | inactive | Active | inactive | Active | 
27 | CCCCC1=CC(=C(Br)Br)OC1=O | 141 | 148 | 18.9 |  |  |  |  | 
